PGC1a acetyl inh: modulators of PGC1a acetylation. U2OS PGC1a acetylation, AlphaScreen anti-acetyl-lysine; with virally co-expressed GCN5 acetyltransferase. inhibition, % at 15.6 µM. 350,000 compounds, 0.17% hits. AID 651687;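 active = every replicate shows inhibition of at least 40%; inconclusive = mean inhibition at least 40% but some replicate below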;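 note: 0% = neutral control wells and 100% = positive control wells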
FN deposition inh: fibronectin deposition inhibition. inhibition, % at 12.6 µM. AH1F fibroblasts, Alexa488-fibronectin deposition fluorescence, overnight. 350,000 compounds, 0.086% hits. AID 743247;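 active = mean inhibition across replicates of 30% or more, regardless of how many single replicates reach that level; inconclusive = mean under 30% yet at least half of replicates reach 30%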;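 note: positive control wells lacked labelled fibronectin entirely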
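Measured by – fluorescence 485/525 nm · System – AH1F fibroblast monolayer, labelled fibronectin deposition · Amount – 10000 cells per well · Buffer or medium – serum-reduced DMEM (2% serum) · Doses – single dose, pinned · Also added – fluorescent fibronectin at 24 nM final · Schedule – 1 h cell attachment, overnight exposure to compound and label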
HIV Env fusion: HIV envelope-mediated fusion inhibition. HeLa-JRFL Env/CEM21 cell fusion, luciferase. inhibition, % at 12.3 µM. 360,000 compounds, 1.1% hits;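 active = mean replicate inhibition score of at least 50 and every replicate individually at or above 50; inconclusive = only one of the two criteria met; inactive = mean below 50 and not all replicates reaching 50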;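 note: 0% = plate neutral controls and 100% = maraviroc near 300 nM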
FGF22 binding: shifts melting point of recombinant human FGF22 | 340,000 compounds, 1.5% hits | recombinant FGF22 thermal shift, SYPRO orange fluorescence; percent of sucrose octasulfate shift, DMSO zero | activity (Tm shift, normalised), % at 9.99 µM;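 active = mean Tm shift, scaled 0 neutral to 100 positive control, at about 1.3% or above, every replicate too, limit read from the data; inconclusive = no clear call, values can overlap the other calls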
Target sequence (Q9HCT0 whole entry, looked up): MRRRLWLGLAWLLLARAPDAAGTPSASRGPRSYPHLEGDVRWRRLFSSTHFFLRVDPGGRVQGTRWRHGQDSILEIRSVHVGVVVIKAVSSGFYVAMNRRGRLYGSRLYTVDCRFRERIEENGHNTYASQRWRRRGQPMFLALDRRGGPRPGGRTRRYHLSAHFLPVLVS
PAX8 reporter: inhibitors of PAX8 transcriptional activity in RMG-I cells | AID 652154 | 360,000 compounds, 1.2% hits | inhibition, % at 12.6 µM | RMG-I TPO-luciferase reporter, SteadyGlo, 24 h;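 active = mean replicate inhibition at least 60% with every replicate also reaching 60%; inconclusive = only one of the two criteria is met; inactive = mean below 60% and not all replicates reaching 60%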;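 note: luciferase light reporting Pax8 driven TPO promoter activity; plate controls were median of neutral control wells for no effect and mitoxantrone controls for full effect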
EWS-Fli block: inhibitors of EWS/Fli oncoprotein transcriptional activity | A673 NR0B1-luciferase reporter, viability-normalised | inhibition, % at 12.6 µM | 350,000 compounds, 0.67% hits | AID 651661;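 active = mean inhibition of at least 50% after viability correction, with every replicate also passing that limit; inconclusive = mean reaches 50% but only one of two replicates passes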;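 note: firefly luciferase signal divided by Alamar Blue viability fluorescence both relative to DMSO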
Active calls of the source: *; ? = inconclusive; / = not tested or not shown; [ ] = another dose, or the depositor's remark. In the library only some 3.1% were active in any assay of this set; here they are far more common.

SMILES	PGC1a acetyl inh	FN deposition inh	HIV Env fusion	FGF22 binding	PAX8 reporter	EWS-Fli block
CCNc1nc(SCC(=O)Nc2ccc(Cl)c(Cl)c2)nc(N(C)C)n1	-7.7	1.0	17.6	44.8*	6.6	6.6
C[C@H](O)C#Cc1ccc([C@@H]2[C@@H](CO)N3CCCCN(S(=O)(=O)c4ccccc4)C[C@H]23)cc1	9.0	/	/	/	76.0*	6.9
CCc1ccc(/C=C2\SC(=S)N(CCCC(=O)Nc3ccccc3C(=O)O)C2=O)cc1	/	0.0	-60.1	0.0	-13.9	/
Cc1ccc(S(=O)(=O)N(C)C[C@H]2Oc3c(NS(=O)(=O)c4ccc(Cl)cc4)cccc3C(=O)N([C@@H](C)CO)C[C@H]2C)cc1	-8.3	/	-23.4[16.7 µM]	-0.1	4.6	-4.3
COc1nc(-c2ccccc2)cc(-c2ccc3c(c2)OCO3)c1C#N	/	-12.9	-5.2	0.1	10.2	59.4*
CC(C)Oc1ccc(S(=O)(=O)N2CCCCC2)cc1NC(=O)C1CCCC1	/	-5.2	13.3	0.1	-22.9	11.5
O=C(O)c1ccc(S(=O)(=O)NN=Cc2c[nH]c3ccccc23)cc1	/	/	-0.8	-0.4	34.0	3.7
C[C@@H]1CN([C@H](C)CO)C(=O)c2cc(NS(=O)(=O)c3ccc(Cl)cc3)ccc2O[C@@H](C)CCCCO[C@@H]1CN(C)S(C)(=O)=O	-0.8	-9.9	7.7[16.7 µM]	-0.3	-11.3	-5.4
CCOc1ccc(C2CC(c3ccccc3C)n3nc(N)nc3N2)cc1 (stereo unspecified)	6.1	-10.4	64.7*	0.1	-8.9	0.8
Cc1cccc[n+]1CC(=O)/C=C1\N(C)c2ccccc2C1(C)C	8.2	/	?	0.9	39.5	75.3*
CC1CCN(C(=O)c2ncn3c2C(=O)N[C@H](C)C3)CC1	/	-4.7	71.9*	0.2	4.7	0.1
OCCN(Cc1ccccc1)Cc1ncccc1O	-12.7	-2.5	/	43.1*	3.0	2.4
S=C(NN=C1CCCCC1=NNC(=S)N1CCOCC1)N1CCOCC1	/	-11.6	66.8*	-0.1	11.1	-19.2
CN1CCN(C(=O)c2cnn(-c3ccccc3)c2NC(=O)c2ccc(Br)cc2)CC1	/	1.4	10.6	-0.1	/	1.0
CC(C)C#Cc1ccc2c(c1)O[C@H](CN(C)CC1CCOCC1)[C@H](C)CN([C@@H](C)CO)S2(=O)=O	-16.6	2.3	6.2[16.7 µM]	0.0	/	6.2
C[C@H]1CN([C@@H](C)CO)C(=O)CCCn2cc(nn2)CO[C@H]1CN(C)Cc1ccc2c(c1)OCO2	31.2	-8.2	-5.0[16.7 µM]	/	/	-0.5
C[C@@H]1CCCCO[C@@H](CN(C)CC2CCCCC2)[C@H](C)CN([C@@H](C)CO)C(=O)c2cc(NC(=O)Nc3ccc(C(F)(F)F)cc3)ccc2O1	6.7	-11.9	21.3[16.7 µM]	-1.8	17.2	76.2*
Cc1ccccc1CSCC(=O)NCCSc1ccccn1	/	-5.9	37.4	44.0*	4.6	-12.8
COc1cccc(NC(=O)CSc2nc3n[nH]c(C)c3c(=N)n2-c2cccc(OC)c2)c1	-23.5	/	/	/	/	/
CC(C)C[C@@H](COCc1cccc(Cl)c1)N1CCN(C(=O)c2cccc(C(F)(F)F)c2)CCC1=O	/	0.1	58.0*	-0.1	6.6	13.2
Cc1cccc(S(=O)(=O)N2CCCCN3[C@H](CO)[C@H](c4ccc(C#CC(C)C)cc4)[C@H]3C2)c1	-2.2	/	/	-0.6	78.2*	16.7
Cc1ccc(C2(CC(=O)Nc3nccs3)CCOC(C(C)C)C2)cc1 (stereo unspecified)	-6.8	1.0	6.3	/	7.1	/
C[C@@H]1CCCCO[C@@H](CN(C)Cc2ccc(C(F)(F)F)cc2)[C@H](C)CN([C@@H](C)CO)C(=O)c2cc(NS(C)(=O)=O)ccc2O1	-10.7	/	10.7[16.7 µM]	-0.1	-2.0	6.9
O=C(C[C@H]1C[C@@H]2c3cc(NC(=O)NC4CCCC4)ccc3O[C@@H]2[C@H](CO)O1)NCc1cc(F)ccc1F	5.8	-7.0	12.5[16.7 µM]	0.0	-4.8	-8.5
CCCN(C)C[C@@H]1OCCCC[C@H](C)Oc2ccc(NC(=O)C3CCCCC3)cc2C(=O)N([C@@H](C)CO)C[C@@H]1C	5.5	/	-12.1[16.7 µM]	0.6	-6.6	1.6
SMILES	PGC1a acetyl inh	FN deposition inh	HIV Env fusion	FGF22 binding	PAX8 reporter	EWS-Fli block
O=C(C[C@H]1CC[C@@H](NC(=O)Nc2ccc3c(c2)OCO3)[C@@H](CO)O1)NCCCN1CCOCC1	1.7	-10.6	/	0.1	/	/
C[C@@H]1CN([C@H](C)CO)C(=O)Cc2cc(NC(=O)Cn3cnnn3)ccc2O[C@H]1CN(C)S(=O)(=O)c1cn(C)cn1	-1.1	/	-30.8[16.7 µM]	0.1	-0.3	0.1
O=C(OCc1ccccc1F)c1cc([N+](=O)[O-])ccc1N1CCOCC1	1.9	5.4	-0.9	-0.4	5.4	7.1
O=C(N/N=C/c1c[nH]c2ccccc12)c1ccc(Br)cc1	14.3	1.5	-5.9	-0.1	0.5	-53.2
CCOC(=O)C1=C(C)N(C[C@@H]2CC[C@@H](Cc3ccc(-c4ccccc4)cc3)O2)C(=O)NC1c1ccc(-c2ccccc2)cc1 (stereo partly specified)	5.2	/	71.6*	-0.3	-3.6	-3.3
COCC(=O)N1[C@H](CO)[C@@H](c2ccccc2)C12CN(C(=O)c1ccccc1)C2	0.2	2.4	/	0.9	1.9	-0.2
N/C(=N\OC(=O)c1cccc2ccccc12)c1ccc(Br)cc1	/	5.8	-17.4	44.0*	2.5	-4.8
CN(c1ccccc1)c1nc(-n2ccnc2)nc(-n2ccnc2)n1	-4.4	44.3*	-76.2	/	/	/
O=C1N=C(N2CCCC2C(=O)O)S/C1=C\c1ccco1 (stereo unspecified)	5.0	/	-8.5	42.9*	-13.6	-4.3
COc1ccc(S(=O)(=O)Nc2ccc3c(c2)C(=O)N([C@@H](C)CO)C[C@H](C)[C@H](CN(C)Cc2ccc(Cl)c(Cl)c2)OCCCC[C@@H](C)O3)cc1	4.1	/	11.0[16.7 µM]	-0.5	55.4	10.9
CN1/C(=C\C(=S)NC(=O)c2ccccc2Cl)C(C)(C)c2ccccc21	7.0	-3.2	34.3	-0.1	2.0	7.4
Cc1cc(-c2cc(C(=O)O)c3ccccc3n2)c(C)s1	6.6	-6.8	-10.2	43.5*	5.9	4.4
COCCOC(=O)c1[nH]c2c(c1C)C(=O)CC(c1ccco1)C2 (stereo unspecified)	/	6.3	-293.1	40.7	45.7	64.9*
C[C@@H]1CN([C@@H](C)CO)C(=O)c2cc(NC(=O)C3CCCCC3)ccc2O[C@H]1CN(C)C(=O)Nc1cccc2ccccc12	-5.2	/	17.9[16.7 µM]	0.1	22.6	3.1
CC(C)(C)c1ccc(-n2ncc3c2CCCC3NC(=O)CN2CCCC2=O)cc1 (stereo unspecified)	/	-4.2	68.4*	-0.1	32.0	/
CC(C)CN1CCN(CCCOC(=O)Nc2cccc3ccccc23)CC1C (stereo unspecified)	11.8	0.6	-14.6	44.2*	19.5	3.8

Assay outcomes: PubChem BioAssay, Broad Institute
